Experimental data taken from ChEMBL document CHEMBL4400509, “Conversion of Quinazoline Modulators from Inhibitors to Activators of β-Glucocerebrosidase” (J Med Chem, 2019).
pIC50: −log10 of the molar value. Activity calls are given as the source filed them. The calls are words filed in the database; no cut-off is given here.

Tests used:
[1] = target: T1, Lysosomal acid glucosylceramidase (Homo sapiens) (UniProt P04062); experiment: Activation of wild type recombinant human lysosomal beta-glucocerebrosidase at 0.048 to 100 uM using 4-methylumbelliferyl-beta-D-glucopyranoside as substrate preincubated for 5 mins followed by substrate addition and measured after 30 mins by fluorescence assay relative to control
T1 sequence (whole entry): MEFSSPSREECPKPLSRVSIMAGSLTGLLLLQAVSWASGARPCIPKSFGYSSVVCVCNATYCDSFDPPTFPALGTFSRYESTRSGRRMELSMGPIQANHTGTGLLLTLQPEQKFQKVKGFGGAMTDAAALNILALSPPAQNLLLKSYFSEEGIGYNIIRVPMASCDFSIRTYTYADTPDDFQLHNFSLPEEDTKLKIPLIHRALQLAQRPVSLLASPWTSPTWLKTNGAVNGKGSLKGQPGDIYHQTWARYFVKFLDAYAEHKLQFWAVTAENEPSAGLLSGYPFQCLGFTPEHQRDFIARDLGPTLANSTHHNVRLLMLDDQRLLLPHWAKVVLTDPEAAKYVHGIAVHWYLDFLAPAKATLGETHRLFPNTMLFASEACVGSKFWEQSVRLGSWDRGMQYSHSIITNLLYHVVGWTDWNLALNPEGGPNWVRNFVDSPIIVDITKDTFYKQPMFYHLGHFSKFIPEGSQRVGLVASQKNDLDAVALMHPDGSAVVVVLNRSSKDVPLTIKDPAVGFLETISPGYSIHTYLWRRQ
Summary of the method: (§1)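 Recombinant wild-type human GCase (velaglucerase alfa), 7.5 nM final, in 50 mM citric acid/176 mM K2HPO4/0.01% Tween-20, pH 5.9. Enzyme was preincubated 5 min at room temperature with compound (12-point series, 48 nM–100 μM final). 4MU-β-Glc (1.5 mM final) was added, and the reaction ran 30 min at 37 °C. It was stopped with 1 M NaOH/1 M glycine, pH 10, and read at ex 365/em 440 nm. Triplicate, mean.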

[2] = target: T2, Lysosomal acid glucosylceramidase (Homo sapiens, UniProt P04062); experiment: Activation of wild type recombinant human lysosomal beta-glucocerebrosidase using 4-methylumbelliferyl-beta-D-glucopyranoside as substrate preincubated for 5 mins followed by substrate addition and measured after 30 mins by fluorescence assay; summary of the method: as §1
T2 sequence (P04062 whole entry): T1 sequence (whole entry)

[3] = target: T2, Lysosomal acid glucosylceramidase; experiment: Inhibition of wild type recombinant human lysosomal beta-glucocerebrosidase using 4-methylumbelliferyl-beta-D-glucopyranoside as substrate preincubated for 5 mins followed by substrate addition and measured after 30 mins by fluorescence assay
[4] = tested on: Fibroblast; experiment: Induction of post-ER GCase level in fibroblast cells harboring N370S/84GG double mutant derived from Gaucher's disease patient at 25 uM by immunoblotting analysis; format: functional, cell-based; settings: Homo sapiens
Summary of the method: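 N370S/84GG patient fibroblasts, compound-treated 3 days (DMSO 0.1% v/v vehicle) and lysed in 1% Triton X-100. Lysates were left undigested or digested with Endo H or PNGase F. They were then immunoblotted for GCase with GAPDH as loading control, and post-ER form was taken as Endo H-resistant band. n = 4.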

[5] = species on record: Homo sapiens; experiment: Induction of post-ER GCase activity in fibroblast cells harboring N370S/84GG double mutant derived from Gaucher's disease patient at 25 uM using PFB-FDGlu as substrate preincubated for 3 days followed by substrate addition and measured after 1 hr for every 20 mins in presence of bafilomycin by fluorescence assay; format: cell-based

With `c1cncc(-c2nc(N3CCOc4ccccc4C3)c3ccccc3n2)c1` the Emax [1] was 438% and the AC50 ([2]; read-out: AC50) was 9.74 µM.

`CN(Cc1nc2ccccc2[nH]1)c1nc(-c2cccnc2)nc2ccccc12` gave an Emax [1] of 197% and an AC50 ([2]; read-out: AC50) of 7.92 µM.

For `CN1Cc2ccc(CN(C)c3nc(-c4cccnc4)nc4ccccc34)cc2C1`, the Emax [1] was 428% and the AC50 ([2]; read-out: AC50) was 14.9 µM.

`c1cncc(-c2nc(N3CCc4c([nH]c5ccccc45)C3)c3ccccc3n2)c1` was tested, and the Emax [1] was 175% and the AC50 ([2]; read-out: AC50) was 4.27 µM.

Molecule `CN(CCOc1ccccc1)c1nc(-c2cncnc2)nc2ccccc12` has an Emax [1] of 634% and an AC50 ([2]; read-out: AC50) of 0.89 µM.

For `c1ccc(O[C@@H]2CCCN(c3nc(-c4cccnc4)nc4ccccc34)C2)cc1`, the Emax [1] was 302% and the AC50 ([2]; read-out: AC50) was 3.65 µM.

`CN(CCOc1ccccc1)c1nc(-c2cccnc2)nc2ccccc12` showed an Emax [1] of 552 to 761% and an AC50 ([2]; read-out: AC50) of 2.3 to 3.55 µM.

`CN(Cc1ccc2ccccc2c1)c1nc(-c2cccnc2)nc2ccccc12` showed an Emax [1] of 155% and an AC50 ([2]; read-out: AC50) of 3.8 µM.

Molecule `c1ccc(CC2CCCN(c3nc(-c4cccnc4)nc4ccccc34)C2)cc1` (configuration not stated) has an Emax [1] of 160% and an AC50 ([2]; read-out: AC50) of 5.18 µM.

Molecule `CC(CNc1nc(-c2cccnc2)nc2ccccc12)Oc1ccccc1` (configuration not stated) has a pIC50 [3] of 5.37.

Work on `CN(Cc1nc2ccccc2s1)c1nc(-c2cccnc2)nc2ccccc12` yielded an Emax [1] of 517% and an AC50 ([2]; read-out: AC50) of 6.9 µM.

`CN(CCOc1ccccc1)c1nc(-c2ccoc2)nc2ccccc12` showed an Emax [1] of 145% and an AC50 ([2]; read-out: AC50) of 1.68 µM.

In the case of `CCN(CCOc1ccccc1)c1nc(-c2cccnc2)nc2ccccc12`, the Emax [1] was 478% and the AC50 ([2]; read-out: AC50) was 5.38 µM.

`CC(CN(C)c1nc(-c2cccnc2)nc2ccccc12)Oc1ccccc1` (configuration not stated) was tested, and the Emax [1] was 390% and the AC50 ([2]; read-out: AC50) was 8.97 µM.

In the case of `c1ccc(OCCN(CC2CC2)c2nc(-c3cccnc3)nc3ccccc23)cc1`, the Emax [1] was “inactive” and the AC50 [2] was “Not Active”.

For `CN(Cc1ccc2c(c1)OCO2)c1nc(-c2cccnc2)nc2ccccc12`, the Emax [1] was 160% and the AC50 ([2]; read-out: AC50) was 1.63 µM.

Work on `CN(c1nc(-c2cccnc2)nc2ccccc12)[C@@H]1CCc2ccccc2C1` yielded a pIC50 [3] of 5.23.

In the case of `CN(CCCCc1ccccc1)c1nc(-c2cccnc2)nc2ccccc12`, the Emax [1] was 190% and the AC50 ([2]; read-out: AC50) was 3.99 µM.

`CN(c1nc(-c2cccnc2)nc2ccccc12)C1CCCCCC1` was tested, and the pIC50 [3] was 5.00.

Molecule `CN(Cc1cnc2ccccc2n1)c1nc(-c2cccnc2)nc2ccccc12` has an Emax [1] of 674% and an AC50 ([2]; read-out: AC50) of 1.63 µM.

With `CN(c1nc(-c2cccnc2)nc2ccccc12)[C@H]1CCc2ccccc2C1` the pIC50 [3] was 6.37.

`c1ccc(OCCCNc2nc(-c3cccnc3)nc3ccccc23)cc1` was tested, and the pIC50 [3] was 5.60.

`CN(CCOc1ccccc1)c1nc(-c2ccsc2)nc2ccccc12` was tested, and the Emax [1] was “inactive” and the AC50 [2] was “Not Active”.

In the case of `c1cncc(-c2nc(N3CCCOCC3)c3ccccc3n2)c1`, the Emax [1] was 423% and the AC50 ([2]; read-out: AC50) was 44.1 µM.

`CN(CCOc1ccccc1)c1nc(-c2ccccc2)nc2ccccc12` was tested, and the Emax [1] was “inactive” and the AC50 [2] was “Not Active”.

For `CN(CCOc1ccccc1)c1nc(-c2cccs2)nc2ccccc12`, the Emax [1] was “inactive” and the AC50 [2] was “Not Active”.

`CN(c1nc(-c2cccnc2)nc2ccccc12)C1CCCCC1` gave an Emax [1] of 137% and an AC50 ([2]; read-out: AC50) of 2.36 µM.

Work on `CN(CCOCc1ccccc1)c1nc(-c2cccnc2)nc2ccccc12` yielded an Emax [1] of 394% and an AC50 ([2]; read-out: AC50) of 16.9 µM.

`CN(c1nc(-c2cccnc2)nc2ccccc12)C1CCCCCCC1` was tested, and the pIC50 [3] was 5.08.

`c1ccc(COCCNc2nc(-c3cccnc3)nc3ccccc23)cc1` gave a pIC50 [3] of 5.14.

With `CN(c1nc(-c2cccnc2)nc2ccccc12)C1CCCC1` the Emax [1] was 149% and the AC50 ([2]; read-out: AC50) was 6.36 µM.

Molecule `CC(COc1ccccc1)N(C)c1nc(-c2cccnc2)nc2ccccc12` (configuration not stated) has an Emax [1] of 345% and an AC50 ([2]; read-out: AC50) of 7.52 µM.

Work on `CN(CCc1ccccc1)c1nc(-c2cccnc2)nc2ccccc12` yielded an Emax [1] of 126% and an AC50 ([2]; read-out: AC50) of 1.39 µM.

`c1ccc(O[C@H]2CCCN(c3nc(-c4cccnc4)nc4ccccc34)C2)cc1` gave an Emax [1] of 237% and an AC50 ([2]; read-out: AC50) of 4.75 µM.

`c1ccc(OCCNc2nc(-c3cccnc3)nc3ccccc23)cc1` gave an Emax [1] of 140% and an AC50 ([2]; read-out: AC50) of 1.56 µM.

In the case of `CN(CCOc1ccccc1)c1nc(-c2ccccn2)nc2ccccc12`, the AC50 ([2]; read-out: AC50) was > 50 µM.

In the case of `CN(Cc1ccc2c(c1)OCCO2)c1nc(-c2cccnc2)nc2ccccc12`, the Emax [1] was 488% and the AC50 ([2]; read-out: AC50) was 4.88 µM.

Work on `CN(Cc1nc2ccccc2o1)c1nc(-c2cccnc2)nc2ccccc12` yielded an Emax [1] of 643% and an AC50 ([2]; read-out: AC50) of 16.1 µM.

`CN(Cc1ccc2nsnc2c1)c1nc(-c2cccnc2)nc2ccccc12` gave an Emax [1] of 337% and an AC50 ([2]; read-out: AC50) of 1.84 µM.

Work on `c1ccc(CC2CCCCN2c2nc(-c3cccnc3)nc3ccccc23)cc1` (configuration not stated) yielded an Emax [1] of 364% and an AC50 ([2]; read-out: AC50) of 4.47 µM.

`CN(CCCc1ccccc1)c1nc(-c2cccnc2)nc2ccccc12` was tested, and the Emax [1] was 223%.

`CC(COc1ccccc1)Nc1nc(-c2cccnc2)nc2ccccc12` (configuration not stated) gave a pIC50 [3] of 5.73.

For `c1ccc(C2CCCN(c3nc(-c4cccnc4)nc4ccccc34)C2)cc1` (configuration not stated), the Emax [1] was 130% and the AC50 ([2]; read-out: AC50) was 4.66 µM.

For `c1cncc(-c2nc(N3CCc4[nH]c5ccccc5c4C3)c3ccccc3n2)c1`, the Emax [1] was “inactive” and the AC50 [2] was “Not Active”.

`CN(CCOc1ccccc1)c1nc(-c2ccco2)nc2ccccc12` showed an Emax [1] of 229% and an AC50 ([2]; read-out: AC50) of 21.7 µM.

`CCCN(CCOc1ccccc1)c1nc(-c2cccnc2)nc2ccccc12` showed an Emax [1] of 132% and an AC50 ([2]; read-out: AC50) of 3.18 µM.

With `CN(CCOc1ccccc1)c1nc(-c2ccncc2)nc2ccccc12` the Emax [1] was 690% and the AC50 ([2]; read-out: AC50) was 2.89 µM.

With `CN(CCCOc1ccccc1)c1nc(-c2cccnc2)nc2ccccc12` the Emax [1] was 208% and the AC50 ([2]; read-out: AC50) was 6.16 µM.

For `OC[C@H]1CNC[C@@H](O)[C@@H]1O`, the Activity [4] was “inactive” and the Activity [5] was “inactive”.

In the case of `c1ccc(OC2CCN(c3nc(-c4cccnc4)nc4ccccc34)C2)cc1` (configuration not stated), the Emax [1] was 276% and the AC50 ([2]; read-out: AC50) was 1.17 µM.

With `CN(C[C@@H]1COc2ccccc2O1)c1nc(-c2cccnc2)nc2ccccc12` the Emax [1] was 296% and the AC50 ([2]; read-out: AC50) was 2.37 µM.
